Experimental data: ChEMBL document CHEMBL3808312, “Bioactive Constituents of Glycyrrhiza uralensis (Licorice): Discovery of the Effective Components of a Traditional Herbal Medicine” (J Nat Prod, 2016)
pIC50: −log10 of the molar value.

What was measured:
[1] = test system: Influenza A virus; experiment: Antiviral activity against Influenza A virus A/WSN/33(H1N1) infected in dog MDCK cells preincubated with virus for 15 mins followed by cells addition measured at 36 hrs post infection; type: functional, organism-based; details: A/WSN/1933(H1N1)
[2] = test system: Influenza A virus; experiment: Antiviral activity against Influenza A virus A/WSN/33(H1N1) infected in MDCK cells at 100 uM preincubated with virus for 15 mins followed by cells addition measured at 36 hrs post infection; type: functional, A/WSN/1933(H1N1)
Outline: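 MDCK canine kidney cells grown in DMEM and infected with influenza A/WSN/33 (H1N1). Compounds screened at 100 μM. Oseltamivir phosphate served as the positive control.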

SMILES | pIC50 [1] | Activity [2] [%] | inhibition at 100 µM ([2]; Influenza A virus, A/WSN/1933(H1N1), MDCK) [%]
C[C@]1(C(=O)O)CC[C@]2(C)CC[C@]3(C)C(=CC(=O)[C@@H]4[C@@]5(C)CC[C@H](O[C@@H]6O[C@H](C(=O)O)[C@@H](O)[C@H](O)[C@H]6O[C@@H]6O[C@H](C(=O)O)[C@@H](O)[C@H](O)[C@H]6O)[C@](C)(CO)[C@@H]5CC[C@]43C)[C@H]2C1 | 4.40 | 47 | 
CC1(C)[C@@H](O[C@@H]2O[C@H](C(=O)O)[C@@H](O)[C@H](O[C@@H]3O[C@H](C(=O)O)[C@@H](O)[C@H](O)[C@H]3O)[C@H]2O)CC[C@]2(C)[C@H]3C(=O)C=C4[C@H]5C[C@@](C)(C(=O)O)CC[C@]5(C)CC[C@@]4(C)[C@]3(C)CC[C@@H]12 | 4.40 | 47 | 
CC1(C)[C@H]2CC[C@@]3(C)[C@@H](C(=O)C=C4[C@@H]5C[C@]6(C)C[C@@H](COC6=O)[C@@]5(C)CC[C@@]43C)[C@]2(C)CC[C@H]1O[C@@H]1O[C@H](C(=O)O)[C@@H](O)[C@H](O)[C@H]1O[C@@H]1O[C@H](C(=O)O)[C@@H](O)[C@H](O)[C@H]1O | 4.40 | 47 | 
CC(=O)O[C@H]1C[C@@](C)(C(=O)O)C[C@H]2C3=CC(=O)[C@H]4[C@]5(C)CC[C@@H](O[C@@H]6O[C@H](C(=O)O)[C@H](O)[C@H](O)[C@H]6O[C@H]6O[C@@H](CO)[C@H](O)[C@@H](O)[C@@H]6O[C@H]6O[C@H](C)[C@@H](O)[C@H](O)[C@@H]6O)C(C)(C)[C@H]5CC[C@]4(C)[C@@]3(C)CC[C@]12C | 4.40 | 47 | 
CC1(C)[C@@H](O[C@@H]2O[C@H](C(=O)O)[C@@H](O)[C@H](O)[C@H]2O[C@@H]2O[C@H](C(=O)O)[C@@H](O)[C@H](O)[C@H]2O)CC[C@]2(C)[C@H]3C=CC4=C5C[C@@](C)(C(=O)O)CC[C@]5(C)CC[C@@]4(C)[C@]3(C)CC[C@@H]12 | 4.40 | 47 | 
C[C@]1(C(=O)O)CC[C@]2(C)CC[C@]3(C)C(=CC[C@@H]4[C@@]5(C)CC[C@H](O[C@@H]6O[C@H](C(=O)O)[C@@H](O)[C@H](O)[C@H]6O[C@@H]6O[C@H](C(=O)O)[C@@H](O)[C@H](O)[C@H]6O)[C@](C)(CO)[C@@H]5CC[C@]43C)[C@H]2C1 | 4.40 | 47 | 
C[C@]1(C(=O)O)CC[C@@]2(C)CC[C@@]3(C)C(=CC(=O)[C@H]4[C@]5(C)CC[C@@H](O[C@H]6O[C@@H](C(=O)O)[C@H](O)[C@@H](O)[C@@H]6O[C@H]6O[C@@H](C(=O)O)[C@H](O)[C@@H](O)[C@@H]6O)[C@@](C)(CO)[C@H]5CC[C@@]43C)[C@@H]2C1 | 4.40 | 47 | 
CC1(C)[C@@H](O[C@@H]2O[C@H](C(=O)O)[C@@H](O)[C@H](O)[C@H]2O[C@@H]2O[C@H](C(=O)O)[C@@H](O)[C@H](O)[C@H]2O)CC[C@]2(C)[C@H]3C(=O)C=C4[C@H]5C[C@](C)(C(=O)O)CC[C@]5(C)CC[C@@]4(C)[C@]3(C)CC[C@@H]12 | 4.40 | 47 | 
C[C@@H]1[C@@H](O[C@@H]2O[C@H](C(=O)O)[C@@H](O)[C@H](O)[C@H]2O[C@@H]2O[C@H](C(=O)O)[C@@H](O)[C@H](O)[C@H]2O)CC[C@]2(C)[C@H]3CC=C4[C@H]5C[C@@](C)(C(=O)O)CC[C@]5(C)CC[C@@]4(C)[C@]3(C)CC[C@@H]12 | 4.40 | 47 | 
CC(=O)O[C@H]1C[C@@](C)(C(=O)O)C[C@H]2C3=CC(=O)[C@H]4[C@]5(C)CC[C@@H](O[C@@H]6O[C@H](C(=O)O)[C@@H](O)[C@H](O)[C@H]6O[C@H]6OC[C@H](O)[C@@H](O)[C@@H]6O[C@H]6O[C@H](C)[C@@H](O)[C@H](O)[C@@H]6O)C(C)(C)[C@H]5CC[C@]4(C)[C@@]3(C)CC[C@]12C | 4.40 | 47 | 
CC(=O)O[C@H]1C[C@@](C)(C(=O)O)C[C@H]2C3=CC(=O)[C@H]4[C@]5(C)CC[C@@H](O[C@@H]6O[C@H](C(=O)O)[C@@H](O)[C@H](O)[C@H]6O[C@H]6O[C@@H](C(=O)O)[C@H](O)[C@@H](O)[C@@H]6O[C@H]6O[C@H](C)[C@@H](O)[C@H](O)[C@@H]6O)C(C)(C)[C@H]5CC[C@]4(C)[C@@]3(C)CC[C@]12C | 4.40 | 47 | 
C[C@@H]1O[C@@H](O[C@H]2[C@H](O[C@@H]3[C@@H](O[C@@H]4CC[C@]5(C)[C@H](CC[C@@]6(C)[C@H]5C(=O)C=C5[C@@H]7C[C@]8(C)C[C@@H](COC8=O)[C@@]7(C)CC[C@@]56C)C4(C)C)O[C@@H](C(=O)O)[C@H](O)[C@H]3O)O[C@H](C(=O)O)[C@@H](O)[C@@H]2O)[C@H](O)[C@H](O)[C@H]1O | 4.40 | 47 | 
CC1(C)[C@@H](O[C@H]2O[C@H](C(=O)O)[C@@H](O)[C@H](O)[C@H]2O[C@@H]2O[C@H](C(=O)O)[C@@H](O)[C@H](O)[C@H]2O)CC[C@]2(C)[C@H]3C(=O)C=C4[C@@H]5C[C@@](C)(C(=O)O)CC[C@]5(C)CC[C@@]4(C)[C@]3(C)CC[C@@H]12 [GLYCYRRHIZIN] | 4.40 | 47 | 
CC1(C)[C@@H](O[C@@H]2O[C@H](C(=O)O)[C@@H](O)[C@H](O)[C@H]2O)CC[C@]2(C)[C@H]3C(=O)C=C4[C@H]5C[C@@](C)(C(=O)O)CC[C@]5(C)CC[C@@]4(C)[C@]3(C)CC[C@@H]12 | 4.40 | 47 | 
CCOC(=O)C1=C[C@@H](OC(CC)CC)[C@H](NC(C)=O)[C@@H](N)C1 [OSELTAMIVIR PHOSPHATE] | 4.34 |  | 
CC1(C)[C@H]2CC[C@@]3(C)[C@@H](C(=O)C=C4[C@@H]5C[C@]6(C)C[C@@H](COC6=O)[C@@]5(C)CC[C@@]43C)[C@]2(C)CC[C@H]1O[C@H]1O[C@@H](C(=O)O)[C@H](O)[C@@H](O)[C@@H]1O[C@@H]1O[C@H](C(=O)O)[C@H](O)[C@H](O)[C@H]1O | 4.40 | 47 | 
CC(=O)O[C@@H]1C[C@](C)(C=O)C[C@@H]2C3=CC(=O)[C@@H]4[C@@]5(C)CC[C@H](O[C@@H]6O[C@H](C(=O)O)[C@@H](O)[C@H](O)[C@H]6O[C@@H]6O[C@H](C(=O)O)[C@@H](O)[C@H](O)[C@H]6O)C(C)(C)[C@@H]5CC[C@@]4(C)[C@]3(C)CC[C@]21C | 4.40 | 47 | 
CC(=O)O[C@@H]1C[C@](C)(C(=O)O)C[C@@H]2C3=CC(=O)[C@@H]4[C@@]5(C)CC[C@H](O[C@@H]6O[C@H](C(=O)O)[C@@H](O)[C@H](O)[C@H]6O[C@@H]6O[C@H](C(=O)O)[C@@H](O)[C@H](O)[C@H]6O)[C@](C)(CO)[C@@H]5CC[C@@]4(C)[C@]3(C)CC[C@]21C | 4.40 | 47 | 
CC1(C)[C@@H](O[C@@H]2O[C@H](C(=O)O)[C@@H](O)[C@H](O)[C@H]2O[C@@H]2O[C@H](C(=O)O)[C@@H](O)[C@H](O)[C@H]2O)CC[C@]2(C)[C@H]3C(=O)C=C4[C@H]5C[C@@](C)(CO)C[C@@H](O)[C@]5(C)CC[C@@]4(C)[C@]3(C)CC[C@@H]12 | 4.40 | 47 | 
CC(C)=CCc1c(O)cc(O)c2c(=O)c(-c3ccc(O)c(O)c3)coc12 [GANCAONIN L] |  |  | > 30
CC(C)(O)CCc1c(O)cc2occ(-c3ccc(O)c(O)c3)c(=O)c2c1O |  | >30 | 
